Test results taken from article PMC4744243 (Oncogene, 2015).
Read-outs that look alike come from different tables or passages of the source.

Key:
[1] = system: K-P (KARPAS422-parental cells); type: cell-based; conditions: 10 μM for 6 days
[2] = system: K-R2- and K-R10-derived cell clones; type: cell-based; conditions: four K-R2- and K-R10-derived clones; 6-day
[3] = system: H3K4, K9, K36 and K79 methylation; test: Western blot and histone profiling of other H3 methylation marks; type: cell-based; conditions: 2 or 10 µM, 3 days
Summary of the method: (§1)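 Karpas422 parental cells were grown in RPMI-1640 with 10% FBS at 37 °C and 5% CO2. Histones were extracted from pellets of 5 × 10^6 cells with a histone purification kit. Free lysines were blocked by derivatization, and methylated H3 peptides were then analysed by high-resolution mass spectrometry.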

[4] = system: K-P (KARPAS422-parental cells); conditions: 6-day, compared with EI1
tumor xenograft = conditions: high-dose treatment; after cessation of the dosing; cited from earlier work
WSU-DLCL2 xenograft = conditions: high-dose; 28-day treatment cycle; cited from earlier work
PRC2^WT = PRC2^WT (Homo sapiens, UniProt Q15910); type: biochemical; conditions: read-out: IC50 WT, [SAM] 1 µM
PRC2^Y111L = PRC2^Y111L (Homo sapiens, UniProt Q15910, Y111L); type: biochemical; conditions: for IC50: read-out: IC50 Y111L, [SAM] 1 µM; for IC50 Y111L: [SAM] 20 μM
PRC2^Y641N/Y661D = PRC2^Y641N/Y661D (Homo sapiens, UniProt Q15910, Y641N/Y661D); type: biochemical; conditions: for IC50: read-out: IC50 Y641N/Y6661D, [SAM] 20 μM
[5] = system: H3K27Me3 peptides in K-P cells; test: Histone tail profiling by mass spectrometry; type: cell-based; conditions: 2 or 10 µM, 3 days, vs DMSO control
Summary of the method: as §1

[6] = system: H3K27Me2 and Me3 in K-P cells; test: Western blot of H3K27 methylation; type: cell-based; conditions: K-P cells treated with increasing doses
EZH2 WT = conditions: read-out: half-maximal inhibition (IC50); cited from earlier work
EZH2 Y641 mutant = conditions: read-out: half-maximal inhibition (IC50); cited from earlier work

Chain of PRC2^Y111L (Q15910 whole entry Y111L): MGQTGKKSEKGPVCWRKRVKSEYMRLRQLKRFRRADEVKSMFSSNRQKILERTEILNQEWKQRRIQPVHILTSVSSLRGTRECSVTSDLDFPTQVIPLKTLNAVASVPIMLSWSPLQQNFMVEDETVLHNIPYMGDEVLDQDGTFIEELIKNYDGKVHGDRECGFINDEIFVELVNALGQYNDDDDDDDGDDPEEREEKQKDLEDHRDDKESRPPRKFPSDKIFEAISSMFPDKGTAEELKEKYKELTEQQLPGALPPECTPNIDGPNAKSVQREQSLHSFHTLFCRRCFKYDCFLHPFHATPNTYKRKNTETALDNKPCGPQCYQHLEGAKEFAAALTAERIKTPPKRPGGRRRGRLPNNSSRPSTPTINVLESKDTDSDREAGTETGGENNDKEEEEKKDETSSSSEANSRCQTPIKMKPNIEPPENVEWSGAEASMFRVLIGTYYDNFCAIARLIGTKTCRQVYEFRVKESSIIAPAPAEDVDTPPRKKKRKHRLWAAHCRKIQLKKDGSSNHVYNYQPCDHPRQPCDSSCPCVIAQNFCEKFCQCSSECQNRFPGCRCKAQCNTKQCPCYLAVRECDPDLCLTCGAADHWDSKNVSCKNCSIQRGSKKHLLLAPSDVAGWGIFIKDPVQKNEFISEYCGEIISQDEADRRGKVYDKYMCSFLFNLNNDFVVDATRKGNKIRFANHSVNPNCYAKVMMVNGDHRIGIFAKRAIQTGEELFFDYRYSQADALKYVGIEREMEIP
Chain of PRC2^Y111L (O75530 whole entry partner): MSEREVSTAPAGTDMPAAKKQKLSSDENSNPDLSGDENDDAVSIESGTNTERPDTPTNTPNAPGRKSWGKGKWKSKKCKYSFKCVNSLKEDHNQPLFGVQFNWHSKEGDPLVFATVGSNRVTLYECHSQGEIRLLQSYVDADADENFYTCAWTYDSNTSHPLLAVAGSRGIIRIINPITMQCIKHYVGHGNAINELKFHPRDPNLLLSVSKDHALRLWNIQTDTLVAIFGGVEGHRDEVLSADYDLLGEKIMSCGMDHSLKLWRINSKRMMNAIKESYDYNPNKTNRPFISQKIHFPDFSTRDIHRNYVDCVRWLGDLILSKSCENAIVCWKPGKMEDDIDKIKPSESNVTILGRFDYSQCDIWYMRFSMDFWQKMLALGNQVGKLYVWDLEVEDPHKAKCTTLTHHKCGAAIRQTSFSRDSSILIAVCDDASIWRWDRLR
Chain of PRC2^Y111L (Q15022 whole entry partner): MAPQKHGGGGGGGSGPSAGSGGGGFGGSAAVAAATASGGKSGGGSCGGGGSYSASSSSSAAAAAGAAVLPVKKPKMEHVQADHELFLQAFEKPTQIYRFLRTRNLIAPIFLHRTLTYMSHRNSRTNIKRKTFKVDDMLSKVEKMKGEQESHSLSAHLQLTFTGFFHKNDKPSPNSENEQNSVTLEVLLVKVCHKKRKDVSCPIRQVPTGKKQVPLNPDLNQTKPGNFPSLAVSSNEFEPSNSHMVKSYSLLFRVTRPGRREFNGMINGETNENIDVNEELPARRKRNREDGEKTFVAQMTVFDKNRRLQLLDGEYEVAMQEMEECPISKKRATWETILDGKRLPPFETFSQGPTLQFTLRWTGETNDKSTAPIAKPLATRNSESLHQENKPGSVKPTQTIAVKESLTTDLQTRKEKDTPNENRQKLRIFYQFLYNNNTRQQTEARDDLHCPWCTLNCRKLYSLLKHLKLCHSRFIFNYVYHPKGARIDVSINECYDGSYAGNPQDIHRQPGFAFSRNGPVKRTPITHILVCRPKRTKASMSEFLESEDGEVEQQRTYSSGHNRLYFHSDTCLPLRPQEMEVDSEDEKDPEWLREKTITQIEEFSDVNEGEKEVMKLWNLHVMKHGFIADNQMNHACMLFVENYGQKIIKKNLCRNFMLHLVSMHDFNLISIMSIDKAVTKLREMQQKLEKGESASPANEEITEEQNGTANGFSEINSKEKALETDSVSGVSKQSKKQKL
Chain of PRC2^Y641N/Y661D (Q15910 whole entry Y641N/Y661D): as the sequence (Q15910 whole entry Y111L) above, with L111Y, Y641N, Y661D counted along it
Chain of PRC2^Y641N/Y661D (O75530 whole entry partner): as the sequence (O75530 whole entry partner) above
Chain of PRC2^Y641N/Y661D (Q15022 whole entry partner): as the sequence (Q15022 whole entry partner) above
Chain of PRC2^WT (Q15910 whole entry): as the sequence (Q15910 whole entry Y111L) above, with L111Y counted along it
Chain of PRC2^WT (O75530 whole entry partner): as the sequence (O75530 whole entry partner) above
Chain of PRC2^WT (Q15022 whole entry partner): as the sequence (Q15022 whole entry partner) above

SMILES	reduction of BrdU incorporation compared with DMSO control [1] [%]	growth inhibition in cell proliferation assay [2]	decrease in H3K4, K9, K36 and K79 methylation [3]	growth arrest (growth inhibition) in proliferation assay [4]	anti-tumor effect in tumor xenograft studies (tumor xenograft)	anti-tumor effect in WSU-DLCL2 xenograft model (WSU-DLCL2 xenograft)	IC50 (PRC2^WT; substrate H3K27Me0 peptide) [nM]	IC50 (PRC2^WT; substrate H3K27Me1 peptide) [nM]	IC50 (PRC2^Y111L; substrate H3K27Me0 peptide) [µM]	IC50 (PRC2^Y111L; substrate H3K27Me1 peptide) [µM]	IC50 Y111L (PRC2^Y111L; substrate H3K27Me0 peptide)	IC50 Y111L (PRC2^Y111L; substrate H3K27Me1 peptide)	IC50 against PRC2^Y641N/Y661D, fold weaker compared with PRC2^Y641N (PRC2^Y641N/Y661D; 1 μM SAM, both H3K27Me1 and Me2 substrates) [fold]	IC50 (PRC2^Y641N/Y661D; substrate H3K27Me1 peptide) [µM]	IC50 (PRC2^Y641N/Y661D; substrate H3K27Me2 peptide) [µM]	decrease of K27Me3 methylated peptides [5] [fold]	H3K27Me2 and Me3 levels (western blot) [6]	IC50 (EZH2 WT) [nM]	IC50 (EZH2 Y641 mutant) [nM]
CCN(c1cc(-c2ccc(CN3CCOCC3)cc2)cc(C(=O)NCc2c(C)cc(C)[nH]c2=O)c1C)C1CCOCC1 [EPZ-6438, reference compound]	> 90	refractory	no noticeable decrease	more potent in inducing growth arrest	complete tumor regression without tumor regrowth	partial tumor regression													
CCC(CC)n1ccc2c(C(=O)NCc3c(C)cc(C)[nH]c3=O)cc(C#N)cc21 [EI1]	> 90	refractory	no noticeable decrease				20	9	3.1	4.2	inactive	inactive	> 300	> 25	> 25	> 2	both H3K27Me2 and Me3 levels decreased	10 to 20	10 to 20
